Measurements as given in ChEMBL document CHEMBL4725436, “Gibberellin JRA-003: A Selective Inhibitor of Nuclear Translocation of IKKα” (ACS Med Chem Lett, 2020).

What was measured:
[1] = system: PSN1; assay: Cytotoxicity against human PSN1 cells assessed as reduction in cell viability measured after 24 hrs by CellTiter-Glo luminescent assay; assay type: functional, cell-based; conditions: PSN1, 24 h
Summary of the method: (§1)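 High-throughput viability screen of test agents across a panel of 22 cancerous and noncancerous human cell lines. Viability was read by CellTiter-Glo luminescence.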

[2] = system: NCI-H446; assay: Cytotoxicity against human NCI-H446 cells assessed as reduction in cell viability measured after 24 hrs by CellTiter-Glo luminescent assay; assay type: functional, cell-based; conditions: NCI-H446, 24 h; summary of the method: as §1
[3] = system: SUD4; assay: Cytotoxicity against human SU-DHL-4 cells assessed as reduction in cell viability measured after 24 hrs by CellTiter-Glo luminescent assay; assay type: functional, cell-based; conditions: SU-DHL-4, 24 h; summary of the method: as §1
[4] = system: Hs-578T; assay: Cytotoxicity against human Hs-578T cells assessed as reduction in cell viability measured after 24 hrs by CellTiter-Glo luminescent assay; assay type: functional, cell-based; summary of the method: as §1
[5] = Cytotoxicity against human Hs895SK cells assessed as reduction in cell viability measured after 24 hrs by CellTiter-Glo luminescent assay; assay type: cell-based; conditions: Hs 895.Sk; summary of the method: as §1
[6] = Inhibition of IKKalpha/IKKbeta in human HEK293T cells transfected with firefly luciferase gene assessed as inhibition of TNF-alpha-stimulated NF-kappaB signalling preincubated for 1 hr followed by TNF alpha stimulation measured after 3 hrs by luciferase reporter gene assay; assay type: cell-based; conditions: HEK-293T
Summary of the method: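 Commercial NF-κB-driven luciferase reporter assay in HEK 293T cells stimulated with TNFα. EC50 was derived from the luminescence readout.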

[7] = system: RCK8; assay: Cytotoxicity against human RC-K8 cells assessed as reduction in cell viability measured after 24 hrs by CellTiter-Glo luminescent assay; assay type: functional, cell-based; conditions: RCK8, 24 h; summary of the method: as §1
[8] = system: HCC1599; assay: Cytotoxicity against human HCC1599 cells assessed as reduction in cell viability measured after 24 hrs by CellTiter-Glo luminescent assay; assay type: functional, cell-based; conditions: HCC1599, 24 h; summary of the method: as §1
[9] = Cytotoxicity against human Hs888Lu cells assessed as reduction in cell viability measured after 24 hrs by CellTiter-Glo luminescent assay; assay type: cell-based; summary of the method: as §1
[10] = system: CA46; assay: Cytotoxicity against human CA46 cells assessed as reduction in cell viability measured after 24 hrs by CellTiter-Glo luminescent assay; assay type: functional, cell-based; conditions: CA46, 24 h; summary of the method: as §1
[11] = system: HEK-293T; assay: Cytotoxicity against human HEK293T cells assessed as reduction in cell viability measured after 24 hrs by CellTiter-Glo luminescent assay; assay type: cell-based; summary of the method: as §1
[12] = Cytotoxicity against human Hs578Bst cells assessed as reduction in cell viability measured after 24 hrs by CellTiter-Glo luminescent assay; assay type: cell-based; summary of the method: as §1
[13] = Cytotoxicity against human Hs895T cells assessed as reduction in cell viability measured after 24 hrs by CellTiter-Glo luminescent assay; assay type: functional, cell-based; summary of the method: as §1

| Structure (SMILES) | IC50 [1] [µM] | IC50 [2] [µM] | IC50 [3] [µM] | IC50 [4] [µM] | IC50 [5] [µM] | EC50 [6] [µM] | IC50 [7] [µM] | IC50 [8] [µM] | IC50 [9] [µM] | IC50 [10] [µM] | IC50 [11] [µM] | IC50 [12] [µM] | IC50 [13] [µM] | other results |
| --- | --- | --- | --- | --- | --- | --- | --- | --- | --- | --- | --- | --- | --- | --- |
| COC(=O)/C=C/Oc1ccc2c(c1C)[C@H](C(=O)OC)[C@@]13CC(=O)[C@@](C)(CC[C@@H]21)C3 | > 10 | > 10 | > 10 | > 10 | > 10 | > 100 | > 10 | > 10 | > 10 | > 10 | > 10 | > 10 | > 10 |  |
| C=C1C[C@]23C[C@@]1(O)CC[C@H]2c1ccc(O)c(C)c1[C@@H]3C(=O)OC | > 10 | > 10 | > 10 | > 10 | > 10 | > 100 | > 10 | > 10 | > 10 | > 10 | > 10 | > 10 | > 10 |  |
| C=C1C[C@]23C[C@@]1(O)CC[C@H]2c1ccc(O/C=C/C(=O)OC)c(C)c1[C@@H]3C(=O)OC | > 10 | > 10 | > 10 | > 10 | > 10 | > 100 | > 10 | > 10 | > 10 | > 10 | > 10 | > 10 | > 10 |  |
| C=C1[C@@H]2OC(=O)[C@H]3c4c(C)cccc4[C@@H]4CC[C@]1(O)C[C@@]243 | > 10 | > 10 | > 10 | > 10 | > 10 | > 100 | > 10 | > 10 | > 10 | > 10 | > 10 | > 10 | > 10 |  |
| Cc1cccc2c1[C@H](C(=O)O)[C@@]13CC(=O)[C@@](C)(CC[C@H]21)C3 | > 10 | > 10 | > 10 | > 10 | > 10 | > 100 | > 10 | > 10 | > 10 | > 10 | > 10 | > 10 | > 10 |  |
| C=C1C(=O)[C@@]2(C)CC[C@H]3c4cccc(C)c4[C@H](C(=O)OC)[C@@]13C2 | > 10 |  |  |  | > 10 | 22 |  |  | > 10 |  |  |  | > 10 | EC50 [2]: 2100 nM; EC50 [3]: 620 nM; EC50 [4]: 5.2 µM; EC50 [7]: 970 nM; EC50 [8]: 1400 nM; EC50 [10]: 2500 nM; EC50 [11]: 2.9 µM; EC50 [12]: 10 µM |
| COC(=O)[C@H]1c2c(ccc(O)c2C)[C@@H]2CC[C@@]3(C)C[C@]21CC3=O | > 10 | > 10 | > 10 | > 10 | > 10 | > 100 | > 10 | > 10 | > 10 | > 10 | > 10 | > 10 | > 10 |  |
| C=C1[C@@H](O)[C@]23C[C@@]1(O)CC[C@@H]2c1cccc(C)c1[C@@H]3C(=O)OC | > 10 | > 10 | > 10 | > 10 | > 10 | > 100 | > 10 | > 10 | > 10 | > 10 | > 10 | > 10 | > 10 |  |
| C=C1C[C@]23C[C@@]1(O)CC[C@H]2c1cc(Br)c(O)c(C)c1[C@@H]3C(=O)OC | > 10 | > 10 | > 10 | > 10 | > 10 | > 100 | > 10 | > 10 | > 10 | > 10 | > 10 | > 10 | > 10 |  |
| C=C1C(=O)[C@@]2(C)CC[C@@H]3c4cccc(C)c4[C@H](C(=O)OC)[C@@]13C2 | > 10 |  |  |  |  | 55 |  |  | > 10 |  | > 10 | > 10 | > 10 | EC50 [2]: 2900 nM; EC50 [3]: 690 nM; EC50 [4]: 4.8 µM; EC50 [5]: 9.5 µM; EC50 [7]: 1900 nM; EC50 [8]: 1100 nM; EC50 [10]: 460 nM |
| C=C1[C@@H](O)[C@]23C[C@@]1(O)CC[C@H]2c1ccc(O)c(C)c1[C@@H]3C(=O)OC | > 10 | > 10 | > 10 | > 10 | > 10 | > 100 | > 10 | > 10 | > 10 | > 10 | > 10 | > 10 | > 10 |  |
| C=C1C[C@]23C[C@@]1(O)CC[C@H]2c1cc2c(C(=O)OC)coc2c(C)c1[C@@H]3C(=O)OC | > 10 | > 10 | > 10 | > 10 | > 10 | > 100 | > 10 | > 10 | > 10 | > 10 | > 10 | > 10 | > 10 |  |
| C=C1[C@@H](O)[C@]23C[C@@]1(O)CC[C@H]2[C@@]12C=C[C@H](O)[C@@](C)(C(=O)O1)[C@H]2[C@@H]3C(=O)OC | > 10 | > 10 | > 10 | > 10 | > 10 | > 100 | > 10 | > 10 | > 10 | > 10 | > 10 | > 10 | > 10 |  |
| C=C1C(=O)[C@]23C[C@@]1(O)CC[C@H]2[C@@]12C=CC(=O)[C@@](C)(C(=O)O1)[C@H]2[C@@H]3C(=O)OC | > 10 |  |  |  | > 10 | 1.7 |  |  | > 10 |  |  | > 10 | > 10 | EC50 [2]: < 40 nM; EC50 [3]: < 40 nM; EC50 [4]: 5.2 µM; EC50 [7]: 72 nM; EC50 [8]: 830 nM; EC50 [10]: 880 nM; EC50 [11]: 7.1 µM |
| COC(=O)[C@H]1c2c(cc3ccoc3c2C)[C@@H]2CC[C@@]3(C)C[C@]21CC3=O | > 10 | > 10 | > 10 | > 10 | > 10 | > 100 | > 10 | > 10 | > 10 | > 10 | > 10 | > 10 | > 10 |  |
| C=C1C[C@]23C[C@@]1(O)CC[C@H]2c1cc(Br)c(O/C=C/C(=O)OC)c(C)c1[C@@H]3C(=O)OC | > 10 | > 10 | > 10 | > 10 | > 10 | > 100 | > 10 | > 10 | > 10 | > 10 | > 10 | > 10 | > 10 |  |
| COC(=O)[C@H]1c2c(C)cccc2[C@@H]2CC[C@@]3(C)C[C@]21CC3=O | > 10 | > 10 | > 10 | > 10 | > 10 | > 100 | > 10 | > 10 | > 10 | > 10 | > 10 | > 10 | > 10 |  |
